Source: ChEMBL document CHEMBL4270591, “Exploitation of new chalcones and 4H-chromenes as agents for cancer treatment” (Eur J Med Chem, 2018)
Active and inactive are the calls of the source. The calls are words filed in the database; no cut-off is given here.

Assays:
[1] = test system: MCF7; test: Anticancer activity against human MCF7 cells assessed as cell viability at 30 uM after 72 hrs by sulforhodamine B assay relative to control; format: functional; conditions: MCF7, 72 h, read-out: Activity
[2] = test system: MCF7; test: Anticancer activity against human MCF7 cells assessed as cell viability at 10 uM after 72 hrs by sulforhodamine B assay relative to control; format: functional; conditions: MCF7, 72 h, read-out: Activity
[3] = test system: Hs-578T; test: Anticancer activity against human Hs 578T cells assessed as cell viability at 10 uM after 72 hrs by sulforhodamine B assay relative to control; format: functional; conditions: read-out: Activity
[4] = Cytotoxicity against human MCF10A cells assessed as cell viability at 30 uM after 72 hrs by sulforhodamine B assay relative to control; format: cell-based, MCF-10A; conditions: read-out: Activity
[5] = test system: Hs-578T; test: Anticancer activity against human Hs 578T cells assessed as cell viability at 30 uM after 72 hrs by sulforhodamine B assay relative to control; format: functional; conditions: read-out: Activity
[6] = Cytotoxicity against human MCF10A cells assessed as cell viability at 10 uM after 72 hrs by sulforhodamine B assay relative to control; format: cell-based, MCF-10A; conditions: read-out: Activity
[7] = test system: MCF7; test: Anticancer activity against human MCF7 cells after 72 hrs by sulforhodamine B assay; format: functional, cell-based; conditions: MCF7, 72 h
Outline: (§1)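 Cells seeded at 3000 cells/100 µL per well, left to adhere overnight (18-20 h), then exposed to a range of compound concentrations for 72 h. Vehicle control was 0.5% DMSO. Cytotoxicity was read by sulforhodamine B at 490 nm, with 690 nm as background. IC50 came from sigmoidal variable-slope nonlinear regression on log-transformed data, from at least three independent experiments, each in triplicate.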

[8] = test system: Hs-578T; test: Anticancer activity against human Hs 578T cells after 72 hrs by sulforhodamine B assay; format: functional, cell-based; outline: as §1
[9] = test system: MCF-10A; test: Cytotoxicity against human MCF10A cells after 72 hrs by sulforhodamine B assay; format: cell-based; outline: as §1
[10] = test system: MCF7; test: Antiproliferative activity against human MCF7 cells at IC50 after 48 hrs by Brdu incorporation assay relative to control; format: functional
Outline: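 Labelling with 20 µM BrdU (final) for 6 h. FixDenat 30 min, then anti-BrdU-POD 90 min at room temperature. Substrate colour for 5-10 min, stopped with H2SO4, absorbance at 450 nm (reference 690 nm). Cell-free blanks included. At least three independent experiments in triplicate.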

[11] = test system: MCF7; test: Antimigratory activity against human MCF7 cells assessed as reduction in cell migration at half IC50 to IC50 after 12 to 48 hrs by microscopy based wound healing assay; format: functional
Outline: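 Wound healing: MCF-7 cells plated at 9.0 × 10^5 per 2 mL and grown overnight to confluence. Two scratches made with a pipette tip, then wash with PBS. Treatment at IC50 or ½ IC50, or 0.5% DMSO. Four positions per wound were imaged at 0, 12, 24 and 48 h at 100x. Migration distances were measured and normalised to control. Three independent experiments.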

[12] = test system: MCF7; test: Cell cycle arrest in human MCF7 cells at IC50 after 48 hrs by propidium iodide staining based flow cytometry; format: functional
Outline: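 MCF-7 cells seeded at 2.5×10^5 per well and grown overnight. […] Cells fixed in 70% ethanol for at least 30 min at 4 °C, then stained with PI (50 µg/mL) plus RNase A and Triton X-100 for 1 h in the dark at […]. Flow cytometry with 488 nm excitation gave the phase distribution. Two independent biological replicates.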

[13] = test system: MCF7; test: Induction of apoptosis in human MCF7 cells assessed as increase in cleaved PARP level at IC50 after 24 hrs by Western blot analysis; format: functional, cell-based
Outline: (§2)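 MCF-7 cells at 70-80% confluence were treated at IC50 or with 0.5% DMSO for 24 h. Lysis in Tris/NaCl/EDTA buffer with NP-40, Triton X-100, phosphatase and protease inhibitors. 20 µg protein run on 12% SDS-PAGE and transferred to nitrocellulose. Probed overnight at 4 °C with anti-PARP (1:500) or anti-BIM (1:1000), then HRP secondaries and chemiluminescence. At least two independent experiments.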

[14] = test system: MCF7; test: Antiproliferative activity against human MCF7 cells after 72 hrs in presence of doxorubicin by sulforhodamine B assay; format: functional, cell-based; conditions: MCF7, 72 h
[15] = test system: MCF7; test: Induction of apoptosis in human MCF7 cells at IC50 after 48 hrs by Annexin-V-FITC/propidium iodide staining based flow cytometry; format: functional, cell-based
Outline: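 Floating and adherent cells were pooled and resuspended in binding buffer. Staining with FITC-annexin V and PI for 15 min at room temperature in the dark, followed by flow cytometry quadrant analysis normalised to untreated cells. Two independent experiments, triplicates within each.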

[16] = Selectivity index, ratio of IC50 for human MCF10A cells in presence of doxorubicin to IC50 for human MCF7 cells in presence of doxorubicin; format: toxicity; conditions: MCF10A cells and MCF7 cells, read-out: Ratio IC50
[17] = test system: MCF7; test: Induction of apoptosis in human MCF7 cells assessed as decrease in Bcl-xL level at IC50 after 48 hrs by Western blot analysis
[18] = test system: MCF-10A; test: Cytotoxicity against human MCF10A cells after 72 hrs in presence of doxorubicin by sulforhodamine B assay; format: cell-based
[19] = test system: MCF7; test: Induction of apoptosis in human MCF7 cells assessed as increase in Bim level at IC50 after 24 hrs by Western blot analysis; format: functional, cell-based; outline: as §2
[20] = test system: MCF7; test: Induction of microtubule disruption in human MCF7 cells at IC50 after 12 hrs by DAPI staining based microscopic analysis; format: cell-based
Outline: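 MCF-7 cells seeded at 2.0×10^5 per well and incubated overnight. Treatment at IC50 for 12 h, with 0.5% DMSO vehicle and paclitaxel (2 µM) as reference. Fixation in methanol for 20 min at -20 °C and blocking in 5% BSA. β-tubulin antibody (1:200) for 2 h, fluorescent secondary for 1 h, and DAPI nuclear counterstain. Confocal imaging with a 60x oil objective, 405/488 nm excitation.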

Row | Compound | viability at 30 µM [1] [%] | viability at 10 µM [2] [%] | viability at 10 µM [3] [%] | viability at 72 h, 30 µM [4] [%] | viability at 30 µM [5] [%] | viability at 72 h, 10 µM [6] [%] | also measured
1 | Cc1ccc(C(=O)/C=C/c2cccc(Br)c2)cc1 | 34 | 60.4 | – | – | – | – | –
2 | COc1cc(Br)cc(/C=C/C(=O)c2ccccc2)c1O | 28.1 | 67 | 46.9 | 40.7 | 106 | 34.4 | –
3 | COC(=O)C1=C(N)Oc2ccc(Cl)cc2C1CC(=O)c1ccccc1 (stereo not drawn) | 44.2 | 87.2 | – | – | – | – | –
4 | COc1cccc(C(=O)/C=C/c2cc(Cl)ccc2O)c1 | 26.3 | 38.2 | – | – | – | – | –
5 | COc1ccc(O)c(/C=C/C(=O)c2ccc(Cl)cc2)c1 | 29.3 | 86.9 | 106 | 48 | 102 | 35.7 | –
6 | COc1cccc(C(=O)CC2C(C#N)=C(N)Oc3ccc(Br)cc32)c1 (stereo not drawn) | 34.4 | 51.2 | 71.5 | 43.7 | 37.9 | 101 | IC50 [7]: 5.94 µM; IC50 [8]: 10.3 µM; IC50 [9]: 18.9 µM
7 | COC(=O)C1=C(N)Oc2ccc(Br)cc2C1CC(=O)c1ccc(Cl)cc1 (stereo not drawn) | 32.4 | 67.6 | – | – | – | – | –
8 | COC(=O)C1=C(N)Oc2c(OC)cc(Br)cc2C1CC(=O)c1ccc(Cl)cc1 (stereo not drawn) | 33.8 | 80.3 | 63 | 47.8 | 90.2 | 40.9 | –
9 | COc1cc(Br)cc2c1OC(N)=C(C#N)C2CC(=O)c1ccc(Br)cc1 (stereo not drawn) | 33.1 | 39.7 | – | – | – | – | –
10 | Cc1ccc(C(=O)CC2C(C#N)=C(N)Oc3ccc(Br)cc32)cc1 (stereo not drawn) | 32.3 | 69 | 88.8 | 33.5 | 46.3 | 133 | –
11 | N#CC1=C(N)Oc2c(F)cc(F)cc2C1CC(=O)c1ccccc1 (stereo not drawn) | 76.9 | 99.6 | 92.4 | 128 | 144 | 53.8 | –
12 | COC(=O)C1=C(N)Oc2c(OC)cc(Br)cc2C1CC(=O)c1ccc(Br)cc1 (stereo not drawn) | 31.9 | 50.2 | – | – | – | – | –
13 | O=C(/C=C/c1cc(F)cc(F)c1O)c1ccccc1 | 37.6 | 110 | 96.5 | 41.4 | 114 | 37.4 | –
14 | COc1cc(Br)cc(/C=C/C(=O)c2ccc(Cl)cc2)c1O | 28 | 53.3 | 53.8 | 47.8 | 60.3 | 35.2 | IC50 [7]: 5.15 µM; IC50 [8]: 5.33 µM; IC50 [9]: 12.1 µM
15 | COc1cc(Br)cc2c1OC(N)=C(C#N)C2CC(=O)c1ccc(Cl)cc1 (stereo not drawn) | 33.3 | 49.6 | 90.7 | 41.6 | 90.7 | 36.8 | –
16 | Cc1ccc(C(=O)/C=C/c2cc(Cl)ccc2O)cc1 | 27.7 | 36.8 | 66.3 | 51.1 | 70.5 | 33.5 | Activity [10]: >50%; Activity [11]: inactive; Activity [12]: inactive; Activity [13]: Active; IC50 [7]: 3.98 µM; IC50 [8]: 4.8 µM; IC50 [9]: 24.2 µM; IC50 [14]: 0.27 µM; Activity [15]: inactive; selectivity ratio [16]: 3.07; Activity [17]: Active; IC50 [18]: 1.1 µM; Activity [19]: Active; Activity [20]: inactive

Row | Compound | viability at 30 µM [1] [%] | viability at 10 µM [2] [%] | viability at 10 µM [3] [%] | viability at 72 h, 30 µM [4] [%] | viability at 30 µM [5] [%] | viability at 72 h, 10 µM [6] [%] | also measured
17 | COc1cc(Br)cc2c1OC(N)=C(C#N)C2CC(=O)c1ccc(C)cc1 (stereo not drawn) | 52.8 | 116 | – | – | – | – | –
18 | O=C(/C=C/c1ccccc1O)c1ccccc1 | 32.1 | 71.9 | – | – | – | – | –
19 | Cc1ccc(C(=O)/C=C/c2cc(F)cc(F)c2O)cc1 | 35.3 | 33.9 | – | – | – | – | –
20 | COc1cc(Br)cc2c1OC(N)=C(C#N)C2CC(=O)c1ccccc1 (stereo not drawn) | 36.7 | 99.1 | 100 | 45.9 | 155 | 45.9 | –
21 | COc1cccc2c1C(=O)c1c(O)c3c(c(O)c1C2=O)C[C@@](O)(C(=O)CO)C[C@@H]3O[C@H]1C[C@H](N)[C@H](O)[C@H](C)O1 [DOXORUBICIN] | – | – | – | – | – | – | IC50 [8]: 0.52 µM; IC50 [9]: 1.54 µM
22 | COC(=O)C1=C(N)Oc2c(OC)cc(Br)cc2C1CC(=O)c1cccc(OC)c1 (stereo not drawn) | 94.9 | 142 | – | – | – | – | –
23 | N#CC1=C(N)Oc2ccc(Br)cc2C1CC(=O)c1ccc(Br)cc1 (stereo not drawn) | 34.2 | 47.2 | 67.6 | 43.6 | 93.8 | 32.6 | IC50 [7]: 7.24 µM; IC50 [8]: 16.5 µM; IC50 [9]: 14.7 µM
24 | N#CC1=C(N)Oc2ccccc2C1CC(=O)c1ccccc1 (stereo not drawn) | 78.6 | 82.7 | – | – | – | – | –
25 | COC(=O)C1=C(N)Oc2ccc(Br)cc2C1CC(=O)c1ccc(Br)cc1 (stereo not drawn) | 34.8 | 72.5 | 90 | 43.2 | 94.8 | 39.9 | –
26 | COc1cc(Br)cc(/C=C/C(=O)c2ccc(C)cc2)c1O | 61.5 | 96.8 | 84.6 | 148 | 64.2 | 155 | –
27 | COc1cccc(C(=O)/C=C/c2cc(Br)cc(OC)c2O)c1 | 63.1 | 77.3 | 74.2 | 47 | 69.8 | 33.5 | –
28 | Cc1ccc(C(=O)CC2C(C#N)=C(N)Oc3ccc(Cl)cc32)cc1 (stereo not drawn) | 49 | 85.5 | 92.3 | 53.3 | 155 | 41.8 | –
29 | COC(=O)C1=C(N)Oc2ccc(Br)cc2C1CC(=O)c1ccccc1 (stereo not drawn) | 41.3 | 107 | – | – | – | – | –
30 | Cc1ccc(C(=O)/C=C/c2cc(Br)ccc2O)cc1 | 31.8 | 27.3 | 55.8 | 49.4 | 46.7 | 32.4 | IC50 [7]: 2 µM; IC50 [8]: 1.6 µM; IC50 [9]: 6.52 µM
31 | COC(=O)C1=C(N)Oc2c(OC)cccc2C1CC(=O)c1ccc(Cl)cc1 (stereo not drawn) | 63.8 | 89.8 | – | – | – | – | –
32 | COc1cc(Br)cc(/C=C/C(=O)c2ccc(Br)cc2)c1O | 48.3 | 64.6 | – | – | – | – | –
